Source: PubChem BioAssay AID588478 (ICCB-Longwood Screening Facility, Harvard Medical School, 2011)
About 1,100 (0.33%) of roughly 330,000 compounds were called active. This is one part of a sample in which actives are shown more often than they occur.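 How the source made its calls: active means mean inhibition over replicate wells above about 20% (limit read from the data); inactive means the rest.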

target: Ubiquitin carboxyl-terminal hydrolase isozyme L5 (Homo sapiens) (UniProt Q9Y5K5); experiment: inhibitors of human UCH37 deubiquitinase, primary screen, biochemical, Ub-AMC cleavage, fluorescence (AID 588478); details: purified proteasome/UCH37, Ub-AMC cleavage fluorescence; stronger effect = higher value; concentration not given here;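 further: 0% = compound-free wells with enzyme and 100% = wells lacking proteasome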
Method in brief: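 Assay system: Proteasome-bound UCH37. Buffer or medium: pH 7.4 Tris-HCl (50 mM) with ovalbumin, ATP-MgCl2, DTT. Incubation: 30 min preincubation with enzyme, 25 min cleavage at room temperature. Measured by: fluorescence, ex 355 nm, em 460 nm. Read-out basis: percent inhibition. Control set: wells without proteasome as full block, compound-free enzyme plus substrate as uninhibited.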

Ubiquitin carboxyl-terminal hydrolase isozyme L5 (Homo sapiens), sequence (Q9Y5K5 whole entry, looked up): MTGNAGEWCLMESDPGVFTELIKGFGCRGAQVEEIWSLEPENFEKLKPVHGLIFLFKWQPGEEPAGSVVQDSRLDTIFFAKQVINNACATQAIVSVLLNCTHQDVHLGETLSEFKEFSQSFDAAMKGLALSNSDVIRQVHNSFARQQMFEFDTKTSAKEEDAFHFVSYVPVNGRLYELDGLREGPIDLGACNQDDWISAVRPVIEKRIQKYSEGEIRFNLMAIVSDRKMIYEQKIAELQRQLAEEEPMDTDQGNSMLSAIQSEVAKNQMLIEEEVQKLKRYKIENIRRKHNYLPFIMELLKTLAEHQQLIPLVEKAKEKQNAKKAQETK

inhibition, active:
CN=C1C=C/C(=N/N=c2\ccn(O)cc2C)C=C1C 23.6%, COc1ccc(CCNC(=O)C2CCN(c3nn4c(=O)cc(C)nc4s3)CC2)cc1OC 27.9%, O=C1C(Cl)=C(Oc2ccccc2)C(=O)c2ccccc21 73.8%, CCN(CC)CCCC(C)n1c2nc(=O)[nH]c(=O)c-2nc2cc(Cl)ccc21 (configuration not stated) 76%, CCSc1nc(C)nc2c1oc1ccccc12 22.4%, O=c1[nH]n2c(=O)c3c([nH]c2c1N=Nc1ccccc1)CCC3 22.1%, COC1(C2=NCCN2)COc2ccccc2O1 (configuration not stated) 22.9%, O=c1ccc2c(-c3ccccc3S(=O)(=O)O)c3ccc(O)c(O)c3oc-2c1O 29%, Cc1[nH][nH]c(=O)c1C(c1ccc(-c2ccc(Cl)cc2)o1)c1c(C)[nH][nH]c1=O 42.6%, O=C(N[C@@H](Cc1ccccc1)C(=O)OCc1ccccc1)c1nc[nH]c1C(=O)N[C@@H](Cc1ccccc1)C(=O)OCc1ccccc1 31.8%, CC(C)NC(=O)/C(C#N)=C\c1ccc(N(C)C)c(Br)c1 35.8%

inhibition, inactive:
C[n+]1cn(N=Cc2ccccc2)c2ccccc21 0.369%, N#C/C(=C/c1ccc(N2CCCCC2)o1)C(=O)NCCc1c[nH]c2ccccc12 11.5%, Cn1cc([N+](=O)[O-])c(C(=O)NN=Cc2ccc([N+](=O)[O-])cc2)n1 11.9%, Cc1cccc(C=NNC(=O)Cn2nccc2C)n1 -0.386%, CC(C)(C)OC(=O)NCCC(=O)NN=Cc1ccc2nccnc2c1 3.74%, CCS(=O)(=O)N1CCCC(C(=O)NCc2ccc(C)cc2)C1 (configuration not stated) 9.8%, CC(=NNC(=O)c1nnn(-c2nonc2N)c1CSc1ccc(Cl)cc1)c1ccco1 0.0783%, Cc1nn(-c2ccccc2)c(C)c1C=NNC(=O)c1cccs1 2.82%, CC(=O)OC[C@H]1O[C@@H](ON=C[C@@H](C)[C@H](OCc2ccccc2)C(C)C)[C@H](OC(C)=O)[C@@H](OC(C)=O)[C@@H]1OC(C)=O 1.03%, C=CCN1C=C2C(=O)C(C)(OC(=O)CCc3ccccc3)C(=O)C=C2C=C1c1ccc(C#N)cc1 (configuration not stated) -31%, O=C(NN=Cc1ccc(-c2ccccc2[N+](=O)[O-])o1)C1COc2cc3ccccc3cc2O1 (configuration not stated) 7.82%, CC(CC(=O)Nc1ccc(Cl)cc1Cl)=NNC(=O)c1ccncc1 0.597%, O=C(O)c1ccc2c(c1)C(=O)N(NC(=O)c1ccc(O)cc1)C2=O 7.31%, C(=NNc1nc(N2CCOCC2)nc(N2CCOCC2)n1)c1cccnc1 2.78%, CNC(=O)C(C#N)=c1sc(=CC(=O)OC)c(=O)n1-c1ccccc1 3.97%, O=C1c2ccccc2-c2ncnc3c(N4CCOCC4)cc(N4CCOCC4)c1c23 17.7%, CC(C)(C)OC(=O)CNC(=O)c1[nH]cnc1C(=O)N[C@@H](Cc1ccccc1)C(=O)OCc1ccccc1 0.224%, COc1ccc2ccccc2c1C=NNC(=S)Nc1cc(S(=O)(=O)N2CCOCC2)ccc1N1CCOCC1 -8.36%, COc1ccc(C(=O)COC(=O)c2ccc([N+](=O)[O-])s2)cc1OC 4.79%, O=C(CCCCO)CCCCCCCCC1NC(CO)C(O)C1O[C@@H]1OC(CO)C(O)C(O)C1O (some centres not stated) 1.76%, COC(=O)c1ccc(-c2ccc(C=NN3C(=O)C4C5C=CC(CC5)C4C3=O)o2)cc1 (configuration not stated) -1.63%, O=C(NC1CCCC1)C(c1ccco1)N(C(=O)c1ccco1)c1ccc(F)cc1 (configuration not stated) 1.87%, Cc1ccc(N2C(=O)CC(Sc3ncn[nH]3)C2=O)cc1 (configuration not stated) 5.88%, Cc1[nH]c2ccccc2c1C=NNC(=O)CCC(=O)NCc1ccccc1 2.82%, COc1ccccc1Oc1ccc(N/C=C2/CCCC2=O)cc1 3.61%, CC(=NNC(=S)NC(C)C)c1ccc(Cl)s1 8.08%, Cn1c(=O)n(C)c2cc(C=Nn3cnnc3)ccc21 -35.7%, CCN1C[C@@H]2[C@@H]3C(=O)N(C)C(=O)[C@@H]3[C@](C)(C1=O)N2C(=O)c1ccccc1 1.29%, Cc1cnc(NC(=O)c2ccccn2)s1 2.76%, COc1ccc(CC(=O)Nc2cccc(C(C)=NNC(=O)c3cccc([N+](=O)[O-])c3)c2)cc1 2.24%, O=c1[nH]c(CSc2ccccc2)nc2c1oc1ccccc12 3.26%, Cc1oc(N=Cc2cccc([N+](=O)[O-])c2)c(C#N)c1C 4.11%, CC(=NNC(=O)c1cccc(NN=C(C)c2ccco2)c1)c1ccco1 1.7%, Cc1nn(C)c(C(=O)NN=Cc2cccnc2)c1Cl 1.1%, O=[N+]([O-])c1ccc2c(c1)Nc1nc3ccccc3nc1N2 0.978%, O=C(NN=C(c1ccccc1)c1cccnc1)c1ccc(O)cc1 4.07%, Cc1nn(-c2ccccc2)c(Cl)c1C=NO 1.54%, CC(C)(C)c1ccc(OCc2ccc(C(=O)NN=C3CC4CC=CC34)cc2)cc1 (configuration not stated) 2.62%, C=CCc1c(C)nc(-c2ccccc2)nc1NN=C(C)c1ccc(N)cc1 5.32%, O=C(c1ccc2c(c1)OCO2)N1CCN(C(=O)c2ccco2)CC1 0.962%, COc1ccc(C(C)=NNc2ccc(C(=O)O)cc2)cc1OC 12.1%
